Rows were chosen to be rich in hits. Some 1.3% of all compounds tested hit in one or more screens of this group.
procasp7 counter: counter-screen for procaspase-3 activators: activators of human procaspase-7; recombinant procaspase-7, Ac-DEVD-pNA absorbance 405 nm; D23A/D198A/D206A triple mutant, cannot self-cleave; scale: DMSO 0, 5 µM enzyme 100; activation, % at 8.5 µM; P55210; 0.093% of 330,000 active; AID 463210;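 active = percent activation above the screen-wide mean plus 3 SD, cut at about 25% in these data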
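Assay system: Uncleavable procaspase-7 mutant enzyme / Input: 2 µM procaspase-7 mutant as dispensed / Dosing: single nominal 8.5 µM compound dose, 0.8% DMSO final / Timing: 1 h enzyme–compound preincubation and 2 h substrate reaction, both 25 °C / Detection: p-Nitroaniline absorbance at 405 nm, read at 0 and 120 min / Replication: singlicate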
CHT block: inhibitors of human choline transporter CHT; 0.86% of 310,000 active; Q9GZV3; B-score at 10 µM; CHT-expressing cells, membrane potential dye, choline response; stronger effect = lower value;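 active = B-score over 3 SD under the library average, and starting fluorescence ratio not unusually high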;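 also: choline stimulus applied at its EC90 after an EC20 pre-addition; B-score computed on integrated fluorescence ratio after choline addition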
Target sequence (Q9GZV3 whole entry, looked up): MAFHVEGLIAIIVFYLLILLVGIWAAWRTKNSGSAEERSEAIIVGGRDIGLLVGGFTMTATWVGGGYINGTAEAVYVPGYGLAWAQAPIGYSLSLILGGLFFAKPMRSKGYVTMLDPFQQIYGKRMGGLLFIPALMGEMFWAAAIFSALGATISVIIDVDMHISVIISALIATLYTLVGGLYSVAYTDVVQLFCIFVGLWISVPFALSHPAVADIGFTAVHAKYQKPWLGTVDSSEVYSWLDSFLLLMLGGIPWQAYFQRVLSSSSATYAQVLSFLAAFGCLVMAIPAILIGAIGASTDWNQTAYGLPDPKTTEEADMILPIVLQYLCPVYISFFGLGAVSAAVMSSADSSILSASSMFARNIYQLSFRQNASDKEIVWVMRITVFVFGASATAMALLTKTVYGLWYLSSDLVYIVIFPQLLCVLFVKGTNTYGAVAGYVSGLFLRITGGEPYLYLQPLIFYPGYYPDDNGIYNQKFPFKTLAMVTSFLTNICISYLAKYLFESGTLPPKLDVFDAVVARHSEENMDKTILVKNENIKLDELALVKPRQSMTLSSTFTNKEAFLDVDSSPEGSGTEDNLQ
procasp3 activ: procaspase-3 (human) activation. P42574. recombinant procaspase-3 D3A, Ac-DEVD-pNA absorbance 405 nm. activation, % at 8.5 µM. 0.11% of 330,000 active;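 active = activation above the mean of all tested compounds plus 3 SD, cut at about 21% in these data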;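 also: 0% = DMSO alone and 100% = DMSO wells spiked with extra 5 µM PC-3 D3A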
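Assay system: Autoprocessing-dead procaspase-3 D3A mutant enzyme; also added: Ac-DEVD-pNA; doses: one concentration, 8.5 µM nominal, 0.8% DMSO; times: 1 h compound preincubation, 2 h substrate hydrolysis at 25 °C; technique: 405 nm absorbance of p-nitroaniline, reads at 0 and 120 min; measure: % activation between DMSO and enzyme-spiked controls; repeats: single replicate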
CHT allo act: allosteric activators of human choline transporter CHT; 0.49% of 310,000 active; B-score at 10 µM; CHT-expressing cells, membrane potential dye, choline EC20; stronger effect = higher value; LV-AA mutant CHT in HEK293 cells;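 active = initial fluorescence not abnormally high and integrated response B-score, plate-corrected, over 3 SD above library mean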
CHT block conf: human CHT inhibition, confirmatory screen; shares compounds with CHT block; CHT-expressing cells, choline membrane potential dye; LV-to-AA substituted CHT, HEK293 cells; CHT activity remaining % of control (stronger effect = lower value), % at 10 µM; 70% of 2,400 active;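 active = choline transporter activity left, mean of duplicates at 10 µM, below buffer-only control mean minus 3 SD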;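 also: depolarization triggered by choline at its EC90 following an EC20 pre-addition; 0% = hemicholinium-3 full block and 100% = buffer-only control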
HEK293 CHT ctr: CHT inhibitor counter-screen hit in parental HEK293 cells; membrane potential ratio readout (active if shifted either direction beyond buffer ±3SD; no single direction) at 10 µM; membrane potential dye, choline response; active = decrease or increase beyond buffer ±3SD; shares compounds with CHT block; 4% of 2,400 active; AID 493222;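 also: parental cells lack the transporter so any hit is non-specific; ratio is peak minus trough fluorescence over baseline after EC90 choline challenge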
* hit, by the source's call; i = inactive; x = not tested or not shown.

SMILES	procasp7 counter	CHT block	procasp3 activ	CHT allo act	CHT block conf	HEK293 CHT ctr
Cc1ccc2c(CN3CCOCC3)cc(=O)oc2c1C	14	i	0	i	x	x
O=[N+]([O-])c1cc([N+](=O)[O-])c2cc(-c3cccnc3)[nH]c2c1	-3	i	12	i	x	x
CCN(C[C@H]1N[C@@](Cc2ccccc2)(C(=O)OC)[C@H]2C(=O)N(Cc3ccccc3)C(=O)[C@@H]12)S(=O)(=O)c1ccc(C(C)(C)C)cc1	9	x	5	x	x	x
CCOc1ccc(NC(=O)CSc2nnc(Cc3csc(C)n3)o2)cc1	-1	i	6	i	x	x
Cc1ccc2nc(-c3ccccc3)cc(C(=O)NCCCn3ccnc3)c2c1	10	-11*	6	i	30%*	i
Oc1ccc(Oc2ncc(Cl)cc2Cl)cc1	-1	-5.4*	6	i	59%*	i
O=[N+]([O-])c1cccc(S(=O)(=O)/N=C(/Nc2ccccc2)c2ccccc2)c1	8	x	7	x	x	x
CCOC(=O)c1c[nH]c2c3c(ccc2c1=O)CCCC3	-8	i	-13	i	x	x
CN(Cc1ccccc1)S(=O)(=O)c1ccc2[nH]cc(C(=O)NCC3CCCO3)c(=O)c2c1 (stereo not given)	13	-10*	-4	i	43%*	i
O=C(CN1C(=O)NC2(CCCc3ccccc32)C1=O)N1CCc2ccccc2C1 (stereo not given)	-2	-6.1*	3	i	34%*	i
CCn1nc(NC(C)=O)c2cc3cccc(C)c3nc21	-5	i	-11	i	x	x
COc1cccc(-c2cc(-c3cccnc3)nc(N)c2C#N)c1	-5	-7.3*	0	i	i	i
Cc1ccc2c(c1)C1CN(C)CCC1N2C(=O)c1ccccc1NS(=O)(=O)c1cccc(C(F)(F)F)c1 (stereo not given)	9	-6.9*	4	i	37%*	i
C=CCNc1nc(SCC=C)nc2ccsc12	11	-8.4*	8	i	25%*	i
COc1ccc(-n2cnnc2SCC(=O)Nc2cc(S(=O)(=O)N3CCCCC3)ccc2C)cc1	-4	-5.3*	7	i	53%*	i
O=C(COc1ncnc2sccc12)Nc1cccc(S(=O)(=O)N2CCOCC2)c1	3	x	5	x	x	x
O=C(CSc1nnc(-c2ccco2)n1Cc1ccco1)NCc1cccs1	4	-5.3*	6	i	67%*	i
CCN(CC(=O)NCc1cccs1)S(=O)(=O)c1ccc(C(C)C)cc1	10	-5*	1	i	60%*	i
CC(C)c1nc(SCC(=O)Nc2ccc([N+](=O)[O-])cc2Br)n[nH]1	1	-5.8*	14	i	i	i
C/C(=N\NC(=O)c1nnn(-c2nonc2N)c1CN1CCCCCC1)c1ccc(Br)cc1	-3	i	-1	i	x	x
Cc1cccc(N(Cc2ccccc2)C(=O)c2cccc(S(=O)(=O)N3CC(C)OC(C)C3)c2)c1 (stereo not given)	7	i	0	i	x	x
O=C(Nc1cccnc1Cl)C1CCCN(c2ncnc3c2nc2n3CCCCC2)C1 (stereo not given)	-18	i	-2	i	x	x
C=CCN1C(=O)c2ccccc2NC1c1cc(Br)cs1 (stereo not given)	7	i	-3	i	x	x
Cc1ccc(NC(=O)C2CCCN(c3ncnc4c3nc3n4CCCCC3)C2)nc1 (stereo not given)	1	i	4	i	x	x
O=C(O)/C=C/C(=O)Nc1ccc(C(=O)c2ccccc2)cc1	-4	i	-8	i	x	x
SMILES	procasp7 counter	CHT block	procasp3 activ	CHT allo act	CHT block conf	HEK293 CHT ctr
COc1ccccc1NC(=O)CNS(=O)(=O)c1ccccc1	11	-5.7*	0	i	i	i
CCn1c(SCC(=O)Nc2ccc(OC)cc2)nc2nc3c(cc2c1=O)COC(C)(C)C3	10	-5*	1	i	i	i
COCCSc1nc2c(c(=O)[nH]c(=O)n2C)n1CCCc1ccccc1	-22	i	-13	i	x	x
CC(NC(=O)CN(c1cccc(C(F)(F)F)c1)S(=O)(=O)c1ccc(Cl)c([N+](=O)[O-])c1)c1ccccc1 (stereo not given)	2	-6.2*	-6	i	i	i
Oc1ccc(-c2n[nH]c(C(F)(F)F)c2-c2ccccc2)c(O)c1	-2	-5.2*	7	i	62%*	i
Nc1ccc(C2(c3ccc(N)cc3)C(=O)Nc3ccccc32)cc1	10	-14*	-5	i	-27%*	9*
Clc1ccc2c(NCc3ccccc3)ccnc2c1	3	i	-2	i	x	x
CCOC(=O)N1CCN(C(=O)c2ccccc2N(Cc2ccccc2)S(=O)(=O)c2ccccc2)CC1	12	i	-4	i	x	x
CC(C)(C)c1ccc(-c2nnc(N)s2)cc1	-3	-6*	2	i	i	i
NS(=O)(=O)c1ccc(CCNCc2cccnc2)cc1	-1	i	2	i	x	x
CCNC(=O)N(CCOC)CC1CCCN(C2Cc3ccccc3C2)C1 (stereo not given)	3	i	12	i	x	x
COc1ccc(O)c(C=NCC(C)N=Cc2cc(OC)ccc2O)c1 (stereo not given)	-3	i	15	i	x	x
O=[N+]([O-])c1ccc(O)c(CSc2nnnn2-c2ccccc2)c1	-12	-6.1*	-12	i	30%*	i
CCOC(=O)c1oc2nc(C(C)C)c3c(c2c1N)CCC3	3	-5.2*	-2	i	40%*	i
Cc1cccc(CSc2nc3nc(C)cc(C)n3n2)c1	8	i	-10	i	x	x
COc1ccc(C(=O)NCc2ccon2)cc1OC1CCN(C(C)C)CC1	8	-7.3*	4	i	34%*	i
CCN1CCN(c2cc(C)c3cc(NC(=O)c4cccc(OC)c4)ccc3n2)CC1	6	i	7	i	x	x
CC(Oc1ccc(Cl)cc1)C(=O)NNC(=S)NC(=O)c1ccco1 (stereo not given)	-11	-6.5*	-12	i	58%*	i
O=C(O)c1cc([N+](=O)[O-])ccc1NCc1ccccc1Cl	-7	-5.6*	-6	i	i	i
Cc1cc(NS(=O)(=O)c2ccc(NC(=O)COc3ccc(C#N)cc3)cc2)nc(C)n1	4	x	6	x	x	x
Cc1ccc(S(=O)(=O)N2CCC(C(=O)C3C(=O)CC(C)(C)CC3=O)CC2)cc1	-6	-6.4*	-2	i	i	i
COc1cc(SC)ccc1C(=O)OCC(=O)N1CCCC1	5	i	-3	i	x	x
Cc1ccc(C(=O)O)cc1N=Cc1cc(Br)cc(Br)c1O	1	-6.2*	-1	i	59%*	i
COc1ccc(-c2[nH]ncc2CN2CCC(OCc3ccccc3)CC2)c(F)c1	0	i	-5	i	x	x
COCCN(C(=O)CSc1nnc(-c2ccc(C)cc2)n1N)c1c(N)n(Cc2ccccc2)c(=O)[nH]c1=O	-11	i	-10	i	x	x

Screens as filed in PubChem BioAssay.
